The values below come from ChEMBL document CHEMBL3272177, “Hypolipidemic alkoxybenzoic acids” (1976).

Holding throughout (set-up): scale not given: the % may be the effect or the level left
The species named for assay [1] is Rattus norvegicus. Put plainly: Reduction in triglyceride level in CFE rat […] in serum at 0.1% of diet treated through diet for 6 days relative to control. The class given is functional. Put shortly: (§1)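 Compound dissolved in methanol-chloroform (1:3 v/v), mixed into ground rat chow at 0.1, 0.05 or 0.025% (w/w), and solvent evaporated; controls received solvent-treated chow. Rats fed ad libitum with water for 6 days, then killed fed and bled. Serum sterols and triglycerides measured by autoanalyzer. Values given as percent of control, mean ± SE; significance by Student's t test.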

The species named for assay [2] is Rattus norvegicus. Put plainly: Reduction in sterol level in CFE rat […] in serum at 0.1% of diet treated through diet for 6 days relative to control. The class given is functional. The essentials: as §1
Assay [3] is filed under the species Rattus norvegicus. Put plainly: Reduction in sterol level in CFE rat […] at 0.025% of diet treated through diet for 6 days relative to control. The assay is classed as functional, Serum. The essentials: as §1
Assay [4] is filed under the species Rattus norvegicus. Description: Reduction in sterol level in CFE rat […] in serum at 0.05% of diet treated through diet for 6 days relative to control. The assay is classed as functional. Put shortly:
as §1

The species named for assay [5] is Rattus norvegicus. Description: Reduction in triglyceride level in CFE rat […] in serum at 0.05% of diet treated through diet for 6 days relative to control. The class given is functional. Put shortly: as §1
The species entered for assay [6] is Rattus norvegicus. Description: Reduction in triglyceride level in CFE rat […] at 0.025% of diet treated through diet for 6 days relative to control. The class given is functional, Serum. The essentials: as §1

As to `CCCCCCCCCCCC(CCOc1ccc(C(=O)O)cc1)N=[N+]=[N-]` (stereo unspecified), the Activity in assay [1] was found to be 55%; in assay [2], 76%; in assay [3] it was 105%; in assay [4], 89%; in assay [5], 60%; in assay [6], 98%.

For `CCCCCCCCCCCC(CCOc1ccc(C(=O)O)cc1)SCc1ccccc1` (stereo unspecified), the Activity in assay [1] turned out to be 69%; in assay [2] it was 92%; in assay [3] it was 109%; in assay [4], 100%; in assay [5] it was 79%; in assay [6], 92%.

Regarding `CCCCCCCCCCCC(CCOc1ccc(C(=O)O)cc1)SCC` (stereo unspecified), the Activity in assay [1] came to 44%; in assay [2], 83%; in assay [3], 95%; in assay [4], 93%; in assay [5] it was 74%; in assay [6], 68%.

Turning to `CCCCCCCCCCCCCCCCOc1ccc(C(=O)O)cc1Cl`, the Activity is recorded as 75% in assay [1]; 103% in assay [2]; 108% in assay [3]; 97% in assay [4]; 87% in assay [5]; 69% in assay [6].

For the compound `CCCCCCCCCCCCCCCCOc1ccc(C(=O)O)cc1[N+](=O)[O-]`, the Activity was found to be 122% in assay [1]; 103% in assay [2]; 95% in assay [3]; 101% in assay [4]; 120% in assay [5]; 93% in assay [6].

Take `CCCCCCCCCCCCCCCCOc1c(Cl)cc(C(=O)O)cc1Cl`: the Activity in assay [1] is recorded as 103%; in assay [2], 103%; in assay [3], 98%; in assay [4], 105%; in assay [5], 89%; in assay [6], 100%.

Regarding `CCCCCCCCCCCCCCCCOc1c(I)cc(C(=O)O)cc1I`, the Activity is recorded as 105% in assay [1]; 93% in assay [2]; 94% in assay [3]; 85% in assay [4]; 86% in assay [5]; 96% in assay [6].

On to `CCCCCCCCCCCCCCCCOc1c(C)cc(C(=O)O)cc1C`, for which the Activity in assay [1] is 82%; in assay [2], 97%; in assay [3], 78%; in assay [4], 89%; in assay [5] it was 79%; in assay [6] it was 68%.

On to `CCCCCCCCCCCC(O)CCOc1ccc(C(=O)O)cc1` (stereo unspecified), for which the Activity in assay [1] was 53%; in assay [2], 116%; in assay [3] it was 105%; in assay [4], 112%; in assay [5], 60%; in assay [6] it was 69%.

Regarding `CCCCCCCCCCCC(Cl)CCOc1ccc(C(=O)O)cc1` (stereo unspecified), the Activity in assay [1] worked out at 47%; in assay [2], 60%; in assay [3], 72%; in assay [4], 69%; in assay [5] it was 53%; in assay [6], 59%.

Take `CCCCCCCCCCCC(S)CCOc1ccc(C(=O)O)cc1` (stereo unspecified): the Activity in assay [1] was found to be 47%; in assay [2] it was 83%; in assay [3], 94%; in assay [4], 89%; in assay [5], 53%; in assay [6], 76%.

For `O=C(O)c1ccc(OCCCCCCCCCCCO)cc1`, the Activity in assay [1] was found to be 81%; in assay [2], 113%; in assay [3], 91%; in assay [4], 106%; in assay [5] it was 93%; in assay [6], 83%.

For the compound `COCCCCCCCCCCCOc1ccc(C(=O)O)cc1`, the Activity in assay [1] was 64%; in assay [2] it was 97%; in assay [3], 79%; in assay [4] it was 90%; in assay [5], 53%; in assay [6] it was 80%.

With `CCOCCCCCCCCCCCOc1ccc(C(=O)O)cc1`, the Activity was determined as 63% in assay [1]; 95% in assay [2]; 103% in assay [3]; 109% in assay [4]; 73% in assay [5]; 66% in assay [6].

Turning to `CCCCOCCCCCCCCCCCOc1ccc(C(=O)O)cc1`, the Activity in assay [1] was determined as 55%; in assay [2], 97%; in assay [3], 75%; in assay [4] it was 81%; in assay [5], 67%; in assay [6], 74%.

With `O=C(O)c1ccc(OCCCCCCCCCCCS)cc1`, the Activity is given as 44% in assay [1]; 80% in assay [2]; 44% in assay [3]; 74% in assay [4]; 47% in assay [5]; 61% in assay [6].

Consider `O=C(O)c1ccc(OCCCCCCCCCCCCS)cc1`, for which the Activity in assay [1] is on record as 26%; in assay [2], 79%; in assay [3] it was 88%; in assay [4], 81%; in assay [5], 46%; in assay [6], 61%.

With `O=C(O)c1ccc(OCCCCCCCCCCCCCCCS)cc1`, the Activity in assay [1] stood at 40%; in assay [2] it was 82%; in assay [3], 100%; in assay [4], 81%; in assay [5], 42%; in assay [6], 56%.

As for `O=C(O)c1ccc(OCCCCCCCCCCCCCCCCS)cc1`, the Activity was determined as 37% in assay [1]; 83% in assay [2]; 82% in assay [3]; 82% in assay [4]; 35% in assay [5]; 51% in assay [6].

As for `CCSCCCCCCCCCCCOc1ccc(C(=O)O)cc1`, the Activity in assay [1] is 48%; in assay [2], 76%; in assay [3] it was 74%; in assay [4], 70%; in assay [5], 56%; in assay [6], 60%.

On to `CCSCCCCCCCCCCCCCCCCOc1ccc(C(=O)O)cc1`, for which the Activity in assay [1] amounted to 45%; in assay [2], 90%; in assay [3], 89%; in assay [4], 88%; in assay [5] it was 48%; in assay [6], 59%.

For the compound `CCCSCCCCCCCCCCCOc1ccc(C(=O)O)cc1`, the Activity turned out to be 42% in assay [1]; 86% in assay [2]; 96% in assay [3]; 94% in assay [4]; 43% in assay [5]; 61% in assay [6].

As for `CCCCSCCCCCCCCCCCOc1ccc(C(=O)O)cc1`, the Activity was determined as 60% in assay [1]; 76% in assay [2]; 70% in assay [3]; 76% in assay [4]; 53% in assay [5]; 60% in assay [6].

`O=C(O)c1ccc(OCCCCCCCCCCCSCc2ccccc2)cc1`: the Activity in assay [1] is given as 41%; in assay [2] it was 77%; in assay [3] it was 88%; in assay [4] it was 75%; in assay [5] it was 55%; in assay [6], 71%.

`O=C(O)c1ccc(OCCCCCCCCCCCCCCCSCc2ccccc2)cc1`: the Activity in assay [1] amounted to 37%; in assay [2] it was 82%; in assay [3] it was 109%; in assay [4], 101%; in assay [5], 50%; in assay [6], 70%.

With `CCCC[S+]([O-])CCCCCCCCCCCOc1ccc(C(=O)O)cc1` (stereo unspecified), the Activity in assay [1] came to 44%; in assay [2], 102%; in assay [3] it was 102%; in assay [4], 97%; in assay [5] it was 54%; in assay [6] it was 83%.

In the case of `CC[S+]([O-])CCCCCCCCCCCCCCCCOc1ccc(C(=O)O)cc1` (stereo unspecified), the Activity in assay [1] stood at 55%; in assay [2], 94%; in assay [3] it was 89%; in assay [4] it was 81%; in assay [5], 80%; in assay [6], 87%.

Turning to `CCCCS(=O)(=O)CCCCCCCCCCCOc1ccc(C(=O)O)cc1`, the Activity in assay [1] was determined as 57%; in assay [2] it was 94%; in assay [3] it was 91%; in assay [4], 95%; in assay [5] it was 69%; in assay [6], 81%.

For the compound `CCS(=O)(=O)CCCCCCCCCCCCCCCCOc1ccc(C(=O)O)cc1`, the Activity was determined as 60% in assay [1]; 89% in assay [2]; 90% in assay [3]; 83% in assay [4]; 61% in assay [5]; 70% in assay [6].

Regarding `CCCCNCCCCCCCCCCCOc1ccc(C(=O)O)cc1`, the Activity in assay [1] is 100%; in assay [2] it was 100%; in assay [3] it was 98%; in assay [4] it was 104%; in assay [5] it was 103%; in assay [6], 119%.

On to `O=C(O)CCCCCCCCCCOc1ccc(C(=O)O)cc1`, for which the Activity in assay [1] worked out at 100%; in assay [2] it was 94%; in assay [3] it was 96%; in assay [4] it was 100%; in assay [5] it was 135%; in assay [6], 118%.
